According to ChEMBL document CHEMBL6083205, “A comprehensive apoptotic assessment of niloticin in cervical cancer cells: a tirucallane-type triterpenoid from Aphanamixis polystachya (Wall.) Parker” (RSC Med Chem, 2024):
Active and inactive are the calls of the source. The calls are words filed in the database; no cut-off is given here.

Experiments:
A549 = assay: Antiproliferative activity against human A549 cells assessed as inhibition of cell growth incubated for 24 hrs by MTT assay; type: functional, cell-based; conditions: A549, 24 h
In short: (§1)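 Cells kept in DMEM with 10% FBS and 1% antibiotic-antimycotic at 37 °C and 5% CO2. Seeded at 8 × 10^3 cells per 100 μL and left 24 h, then exposed 24 h to 5, 10, 20, 50 or 100 μM. MTT at 0.5 mg/mL in HBSS was added for 2–4 h at 37 °C in the dark. Formazan was dissolved in DMSO, A570 was read, and IC50 was derived.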

HeLa [1] = assay: Induction of cell cycle arrest in human HeLa cells assessed as proportion of cell accumulation at subG0 phase at 7 uM by propidium iodide staining based flow cytometry (reference value: 7.6%); type: functional
HeLa [2] = assay: Induction of apoptosis in human HeLa cells assessed as cells with impaired membrane by measuring increase in pink colour intensity at 7 to 11 uM by APOP staining based microscopy; type: functional, cell-based; conditions: dose 7-11 µM
In short: (§2)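 HeLa exposed to 7 and 11 μM versus untreated control; live/dead staining either with acridine orange–ethidium bromide dual stain (fluorescence, FITC filter) or with APOPercentage dye (pink uptake, brightfield); imaged on inverted microscope.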

HeLa [3] = assay: Induction of apoptosis in human HeLa cells assessed as increase in caspase-8 activation at 7 to 11 uM by fluorometric assay; type: functional, cell-based; conditions: dose 7-11 µM
In short: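 HeLa seeded at 3 × 10^6 in 6-well plates, treated at 7 and 11 μM; caspase-3, -8 and -9 activity each measured by fluorometric kit per manufacturer's protocol; fluorescence read at ex 400 nm / em 505 nm; fold change versus control; mean ± SD.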

HeLa [4] = assay: Induction of apoptosis in human HeLa cells assessed as DNA fragmentation by measuring less intense peak for deoxyribose variation (1460-65 cm^-1) at 7 to 11 uM incubated for 24 hrs by surface-enhanced Raman spectroscopic analysis; type: functional, cell-based; conditions: dose 7-11 µM
In short: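 DNA isolated from control and 7 or 11 μM-treated HeLa, mixed 8:2 with 40–45 nm gold nanoparticles as SERS substrate, 10 min incubation; confocal Raman with 633 nm laser at 5 mW, 600 g/mm grating, 3 cm−1 resolution, 3 accumulations of 5 s integration.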

HeLa [5] = assay: Induction of apoptosis in human HeLa cells assessed as proportion of viable cells at 7 uM by AnnexinV-FITC/PI staining based FACS analysis (reference value: 77.7%); type: functional
HeLa [6] = assay: Induction of cell cycle arrest in human HeLa cells assessed as downregulation of Cdk2 protein expression at 7 to 11 uM by western blot analysis; type: functional, cell-based; conditions: dose 7-11 µM
In short: (§3)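 Protein extracted from treated and untreated HeLa, BCA-quantified and normalised; SDS-PAGE, PVDF transfer, 5% skim milk block; primary antibodies 18 h at 4 °C, HRP secondary; chemiluminescent detection of Cdk-2, cyclin A2, cyclin B1, Cdc-25 with β-actin loading control.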

HeLa [7] = assay: Induction of cell cycle arrest in human HeLa cells assessed as proportion of cell accumulation at G1 phase at 11 uM by propidium iodide staining based flow cytometry (reference value: 67.7%); type: functional
HeLa [8] = assay: Antimetastatic activity in human HeLa cells assessed as inhibition of cell migration at 3 to 6 uM measured after 24 to 48 hrs by scratch wound assay; type: functional, cell-based; conditions: dose 3-6 µM, time 24-48 hrs
In short: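 HeLa monolayer formed 24 h after seeding, scratched with a pipette tip and washed with PBS; treated at 3 and 6 μM, untreated cells as control; wound imaged at 0, 24 and 48 h; percentage wound closure/area measured by image analysis.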

HeLa [9] = assay: Induction of cell cycle arrest in human HeLa cells assessed as downregulation of Cdc25 protein expression at 7 to 11 uM by western blot analysis; type: functional, cell-based; conditions: dose 7-11 µM; in short: as §3
HeLa [10] = assay: Induction of cell cycle arrest in human HeLa cells assessed as proportion of cell accumulation at S phase at 11 uM by propidium iodide staining based flow cytometry (reference value: 15.9%); type: functional
HeLa [11] = assay: Induction of cell cycle arrest in human HeLa cells assessed as downregulation of Cyclin A2 protein expression at 7 to 11 uM by western blot analysis; type: functional, cell-based; conditions: dose 7-11 µM; in short: as §3
HeLa [12] = assay: Induction of apoptosis in human HeLa cells assessed as proportion of early apoptotic cells at 11 uM by AnnexinV-FITC/PI staining based FACS analysis (reference value: 4.5%); type: functional
HeLa [13] = assay: Induction of cell cycle arrest in human HeLa cells assessed as downregulation of Cyclin B1 protein expression at 7 to 11 uM by western blot analysis; type: functional, cell-based; conditions: dose 7-11 µM; in short: as §3
HeLa [14] = assay: Induction of apoptosis in human HeLa cells assessed as cells with compromised membrane by measuring increase in red fluorescence intensity at 7 to 11 uM by acridine orange/ethidium bromide dual staining based fluorescence microscopy; type: functional, cell-based; conditions: dose 7-11 µM; in short: as §2
HeLa [15] = assay: Induction of apoptosis in human HeLa cells assessed as proportion of necrotic cells at 7 uM by AnnexinV-FITC/PI staining based FACS analysis (reference value: 3.4%); type: functional
HeLa [16] = assay: Antimetastatic activity in human HeLa cells assessed as downregulation of Ki67 expression at 3 to 6 uM incubated for 24 hrs by DAPI staining based immunofluorescence analysis; type: functional, cell-based; conditions: dose 3-6 µM
In short: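 HeLa, 7 × 10^3 cells/well, treated at two concentrations for 24 h; fixed in 4% paraformaldehyde 15–30 min at 37 °C, permeabilised with 0.1% Triton-X 10 min, blocked in 5% BSA/PBST 1 h; Ki67 primary antibody overnight, then secondary antibody and DAPI counterstain; fluorescence microscopy imaging, fluorescence intensity quantified; mean ± SD.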

[17] = Cytotoxicity against human MCF-10A cells assessed as inhibition of cell growth incubated for 24 hrs by MTT assay; type: toxicity, cell-based
In short: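 Non-tumorigenic breast epithelial line grown in MEGM with 5% horse serum at 37 °C and 5% CO2. Plated at 8 × 10^3 cells per well and treated 24 h later for 24 h at 5–100 μM. MTT (0.5 mg/mL in HBSS) was applied for 2–4 h at 37 °C in the dark, then DMSO. Read at 570 nm for IC50.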

HeLa [18] = assay: Induction of mitochondrial membrane potential depolarization in human HeLa cells assessed as increase in JC-1 monomers by measuring increase in green fluorescence intensity at 7 to 11 uM incubated for 24 hrs by JC-1 staining based fluorescence microscopic analysis; type: functional, cell-based; conditions: dose 7-11 µM
In short: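 HeLa treated for 24 h, then stained with JC-1 dye; red aggregate and green monomer fluorescence imaged on inverted microscope with FITC filter; aggregate-to-monomer ratio calculated relative to control; mean ± SD; scale bar 50 μm.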

PANC-1 = assay: Antiproliferative activity against human PANC-1 cells assessed as inhibition of cell growth incubated for 24 hrs by MTT assay; type: functional, cell-based; conditions: PANC-1, 24 h; in short: as §1

C[C@@H](C[C@@H](O)[C@@H]1OC1(C)C)[C@@H]1CC[C@]2(C)C3=CC[C@H]4C(C)(C)C(=O)CC[C@]4(C)[C@H]3CC[C@@]12C
IC50 (A549): 30.6 µM | Activity (HeLa [1]): 25.6% | Activity (HeLa [2]): Active | Activity (HeLa [3]): Active | Activity (HeLa [4]): Active | Activity (HeLa [5]): 38.3% | Activity (HeLa [6]): Active | Activity (HeLa [7]): 44.1% | Activity (HeLa [8]): Active | Activity (HeLa [9]): Active | Activity (HeLa [10]): 9.8% | Activity (HeLa [11]): Active | Activity (HeLa [12]): 15.8% | Activity (HeLa [13]): Active | Activity (HeLa [14]): Active | Activity (HeLa [15]): 0.7% | Activity (HeLa [16]): Active | IC50 at 24 h [17]: 83.3 µM | Activity (HeLa [18]): Active | IC50 (PANC-1): 16.5 µM
